Source: ChEMBL document CHEMBL1136492, “Design and syntheses of melanocortin subtype-4 receptor agonists: evolution of the pyridazinone archetype” (Bioorg Med Chem Lett, 2003)

Assays:
Melanocortin receptor 4 [1] = target: T1, Melanocortin receptor 4 (Homo sapiens, UniProt P32245); assay: Concentration required to inhibit binding of [125I]-NDP-alpha-MSH from membranes prepared from CHO cells expressing human melanocortin subtype-4-receptor (MC4R); format: cell membranes
Outline: (§1)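 Competition binding using membranes from CHO cells expressing human MC4R, with [125I]-NDP-α-MSH as radioligand. IC50 is the compound concentration that inhibits radioligand binding by 50%. Values are means of at least two separate experiments.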

Melanocortin receptor 4 [2] = target: T1, Melanocortin receptor 4; assay: Percentage of cAMP accumulation at 10 uM of compound relative to alpha-MSH, at human MC4R; format: functional
Outline: (§2)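 cAMP accumulation at human MC4R, measured relative to α-MSH. EC50 is the inflection point of the cAMP dose-response curve. Where no EC50 is given, the value is the accumulation at the highest concentration tested. %Max is the accumulation at 10 µM compound relative to α-MSH. Values are means of at least two separate experiments.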

Melanocortin receptor 4 [3] = target: T1, Melanocortin receptor 4; assay: Effective concentration for cAMP accumulation relative to alpha-MSH at human MC4R; format: functional; outline: as §2
Melanocortin receptor 5 = Melanocortin receptor 5 (Homo sapiens, UniProt P33032); assay: Concentration required to inhibit binding of [125I]NDP-alpha-MSH from membranes prepared from CHO cells expressing human melanocortin subtype-5-receptor (MC5R); format: cell membranes
Sequence of Melanocortin receptor 5 (P33032 whole entry): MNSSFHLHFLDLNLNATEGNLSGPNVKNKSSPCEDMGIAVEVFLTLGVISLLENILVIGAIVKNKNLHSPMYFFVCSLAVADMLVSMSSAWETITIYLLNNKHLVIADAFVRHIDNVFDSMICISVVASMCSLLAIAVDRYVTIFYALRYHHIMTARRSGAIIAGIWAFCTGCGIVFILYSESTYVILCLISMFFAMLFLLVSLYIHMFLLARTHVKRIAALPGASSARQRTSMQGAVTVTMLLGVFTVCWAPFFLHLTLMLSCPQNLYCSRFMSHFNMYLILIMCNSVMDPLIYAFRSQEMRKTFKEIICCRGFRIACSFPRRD

Melanocortin receptor 3 = Melanocortin receptor 3 (Homo sapiens, UniProt P41968); assay: Concentration required to inhibit binding of [125I]NDP-alpha-MSH from membranes prepared from CHO cells expressing human melanocortin subtype-3-receptor (MC3R); format: cell membranes
Sequence of Melanocortin receptor 3 (P41968 whole entry): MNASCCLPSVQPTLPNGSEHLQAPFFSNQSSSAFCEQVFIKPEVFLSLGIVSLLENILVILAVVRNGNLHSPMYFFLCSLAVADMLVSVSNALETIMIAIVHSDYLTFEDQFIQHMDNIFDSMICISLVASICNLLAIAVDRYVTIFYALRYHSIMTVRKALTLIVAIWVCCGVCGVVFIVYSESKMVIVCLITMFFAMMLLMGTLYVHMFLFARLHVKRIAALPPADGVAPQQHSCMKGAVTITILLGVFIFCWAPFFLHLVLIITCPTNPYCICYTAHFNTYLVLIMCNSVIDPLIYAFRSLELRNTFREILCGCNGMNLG

Melanocortin receptor 4 [4] = target: T1, Melanocortin receptor 4; assay: Percentage of cAMP accumulation of compound relative to alpha-MSH, at human MC4R; format: functional; outline: as §2
Melanocortin receptor 4 [5] = target: T1, Melanocortin receptor 4; assay: Concentration required to inhibit binding of [125I]NDP-alpha-MSH from membranes prepared from CHO cells expressing human MC4R; format: cell membranes; outline: as §1

T1 sequence (P32245 whole entry): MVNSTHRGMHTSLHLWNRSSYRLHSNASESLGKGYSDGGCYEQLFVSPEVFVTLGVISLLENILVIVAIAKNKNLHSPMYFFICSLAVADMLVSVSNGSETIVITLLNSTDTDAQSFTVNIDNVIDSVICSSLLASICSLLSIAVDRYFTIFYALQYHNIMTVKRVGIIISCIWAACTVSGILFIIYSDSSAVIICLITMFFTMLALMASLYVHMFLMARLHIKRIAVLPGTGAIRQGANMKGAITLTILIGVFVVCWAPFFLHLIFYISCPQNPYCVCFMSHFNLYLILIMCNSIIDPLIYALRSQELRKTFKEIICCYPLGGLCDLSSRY

COc1ccc(-n2nc(Sc3ccc(Cl)cc3)cc(CC[C@@H](C)NC(=O)[C@H]3CNCC[C@@H]3c3ccccc3)c2=O)cc1
IC50 (Melanocortin receptor 4 [1]): 33 nM
Max (Melanocortin receptor 4 [2]): 77%
EC50 (Melanocortin receptor 4 [3]): 177 nM
IC50 (Melanocortin receptor 5): 1410 nM
IC50 (Melanocortin receptor 3): 2170 nM

O=C(N[C@H](Cc1ccc(Cl)cc1)C(=O)N1CCC(Cn2cncn2)(C2CCCCC2)CC1)[C@H]1CCc2ccccc2N1
IC50 (Melanocortin receptor 4 [1]): 1.2 nM
Max (Melanocortin receptor 4 [4]): 97%

COc1ccc(-n2nc(Sc3ccc(Cl)cc3)cc(CC[C@@H](C)NC(=O)[C@@H]3CNCC[C@H]3c3ccccc3)c2=O)cc1
IC50 (Melanocortin receptor 4 [1]): 2060 nM
Max (Melanocortin receptor 4 [2]): 32%
EC50 (Melanocortin receptor 4 [3]): > 5000 nM

COc1ccc(-n2nc(Sc3ccc(Cl)cc3)cc(CC[C@H](C)NC(=O)[C@H]3CNCC[C@@H]3c3ccccc3)c2=O)cc1
IC50 (Melanocortin receptor 4 [1]): 1200 nM
Max (Melanocortin receptor 4 [2]): 65%
EC50 (Melanocortin receptor 4 [3]): 1730 nM

COc1ccc(-n2nc(Sc3ccc(Cl)cc3)cc(C(C)CCNC(=O)[C@H]3CNCC[C@@H]3c3ccccc3)c2=O)cc1 (stereo partly drawn)
IC50 (Melanocortin receptor 4 [1]): 3930 nM
EC50 (Melanocortin receptor 4 [3]): > 5000 nM
Max (Melanocortin receptor 4 [4]): 31%

COc1ccc(-n2nc(Sc3ccc(Cl)cc3)cc(CC[C@@H](C)NC(=O)[C@@H]3CNCC[C@@H]3c3ccccc3)c2=O)cc1
Max (Melanocortin receptor 4 [2]): 38%
EC50 (Melanocortin receptor 4 [3]): > 5000 nM

COc1ccc(-n2nc(Sc3ccc(Cl)cc3)cc(CC(C)CNC(=O)[C@H]3CNCC[C@@H]3c3ccccc3)c2=O)cc1 (stereo partly drawn)
IC50 (Melanocortin receptor 4 [1]): 2170 nM
EC50 (Melanocortin receptor 4 [3]): > 5000 nM
Max (Melanocortin receptor 4 [4]): 35%

COc1ccc(-n2nc(Sc3ccc(Cl)cc3)cc(CC[C@@H](C)NC(=O)[C@H]3CNC[C@@H]3c3ccccc3)c2=O)cc1 [listing 1 of 3 here]
Max (Melanocortin receptor 4 [2]): 103%
Max (Melanocortin receptor 4 [4]): 97%

COc1ccc(-n2nc(Sc3ccc(Cl)cc3)cc(CCC(C)NC(=O)[C@H]3CCNC[C@@H]3c3ccccc3)c2=O)cc1 (stereo partly drawn)
IC50 (Melanocortin receptor 4 [1]): 339 nM
EC50 (Melanocortin receptor 4 [3]): 260 nM
Max (Melanocortin receptor 4 [4]): 79%

COc1ccc(-n2nc(Sc3ccc(Cl)cc3)cc(CC[C@H](C)NC(=O)[C@@H]3CNCC[C@@H]3c3ccccc3)c2=O)cc1
Max (Melanocortin receptor 4 [2]): 12%

COc1ccc(-n2nc(Sc3ccc(Cl)cc3)cc(CC[C@@H](C)NC(=O)[C@H]3CNC[C@@H]3c3ccccc3)c2=O)cc1 [listing 2 of 3 here]
IC50 (Melanocortin receptor 4 [1]): 190 nM
EC50 (Melanocortin receptor 4 [3]): 405 nM

COc1ccc(-n2nc(Sc3ccc(Cl)cc3)cc(CC[C@@H](C)NC(=O)[C@H]3CNCC[C@H]3c3ccccc3)c2=O)cc1
IC50 (Melanocortin receptor 4 [1]): 2240 nM
Max (Melanocortin receptor 4 [2]): 54%
EC50 (Melanocortin receptor 4 [3]): 4050 nM

COc1ccc(-n2nc(Sc3ccc(Cl)cc3)cc(CC[C@@H](C)NC(=O)[C@H]3CCNC[C@@H]3c3ccccc3)c2=O)cc1
IC50 (Melanocortin receptor 4 [1]): 130 nM
Max (Melanocortin receptor 4 [2]): 85%
EC50 (Melanocortin receptor 4 [3]): 237 nM

COc1ccc(-n2nc(Sc3ccc(Cl)cc3)cc(CCCNC(=O)[C@H]3CCNC[C@@H]3c3ccccc3)c2=O)cc1
IC50 (Melanocortin receptor 4 [1]): 2750 nM
EC50 (Melanocortin receptor 4 [3]): > 5000 nM
Max (Melanocortin receptor 4 [4]): 28%

COc1ccc(-n2nc(Sc3ccc(Cl)cc3)cc(CCC(=O)NCCOc3ccccc3)c2=O)cc1
IC50 (Melanocortin receptor 4 [5]): 5600 nM
Max (Melanocortin receptor 4 [2]): 15%

COc1ccc(-n2nc(Sc3ccc(Cl)cc3)cc(CCC(=O)NC3CCCCNC3=O)c2=O)cc1 (stereo not drawn)
IC50 (Melanocortin receptor 4 [5]): 2.27 nM
Max (Melanocortin receptor 4 [2]): 0%

COc1ccc(-n2nc(Sc3ccc(Cl)cc3)cc(CCC(=O)N[C@@H]3CCc4ccccc4NC3=O)c2=O)cc1
IC50 (Melanocortin receptor 4 [1]): 144 nM
EC50 (Melanocortin receptor 4 [3]): 3060 nM
Max (Melanocortin receptor 4 [4]): 34%

COc1ccc(-n2nc(Sc3ccc(Cl)cc3)cc(CC[C@@H](C)NC(=O)[C@H]3CNC[C@@H]3c3ccccc3)c2=O)cc1 [listing 3 of 3 here]
IC50 (Melanocortin receptor 4 [1]): 380 nM
EC50 (Melanocortin receptor 4 [3]): 250 nM

COc1ccc(-n2nc(Sc3ccc(Cl)cc3)cc(CC[C@H](C)NC(=O)[C@@H]3CNCC[C@H]3c3ccccc3)c2=O)cc1
IC50 (Melanocortin receptor 4 [1]): 2990 nM
Max (Melanocortin receptor 4 [2]): 5%

COc1ccc(-n2nc(Sc3ccc(Cl)cc3)cc(CC[C@H](C)NC(=O)[C@H]3CNCC[C@H]3c3ccccc3)c2=O)cc1
IC50 (Melanocortin receptor 4 [1]): 9020 nM
Max (Melanocortin receptor 4 [2]): 13%

COc1ccc(-n2nc(Sc3ccc(Cl)cc3)cc(CC[C@H](C)NC(=O)[C@H]3CNC[C@@H]3c3ccccc3)c2=O)cc1
IC50 (Melanocortin receptor 4 [1]): 975 nM
EC50 (Melanocortin receptor 4 [3]): 5800 nM
Max (Melanocortin receptor 4 [4]): 67%

COc1ccc(-n2nc(Sc3ccc(Cl)cc3)cc(CCCNC(=O)[C@H]3CNCC[C@@H]3c3ccccc3)c2=O)cc1
IC50 (Melanocortin receptor 4 [1]): 1970 nM
EC50 (Melanocortin receptor 4 [3]): 500 nM
Max (Melanocortin receptor 4 [4]): 20%

COc1ccc(-n2nc(Sc3ccc(Cl)cc3)cc(CCC(C)NC(=O)[C@H]3CNCC[C@@H]3c3ccccc3)c2=O)cc1 (stereo partly drawn)
IC50 (Melanocortin receptor 4 [1]): 41 nM
EC50 (Melanocortin receptor 4 [3]): 227 nM
Max (Melanocortin receptor 4 [4]): 82%

COc1ccc(-n2nc(Sc3ccc(Cl)cc3)cc(CCCNC(=O)[C@H]3CNC[C@@H]3c3ccccc3)c2=O)cc1
IC50 (Melanocortin receptor 4 [1]): 1240 nM
EC50 (Melanocortin receptor 4 [3]): 820 nM
Max (Melanocortin receptor 4 [4]): 22%
